This passage reports IC50 and Index results from ChEMBL document CHEMBL1136166, “The imidazo[2,1-a]isoindole system. A new skeletal basis for antiplasmodial compounds” (Bioorg Med Chem Lett, 2003).

Structures are written as SMILES. ≈ marks a conversion by molar mass, not a printed value. Where “and” joins values, the source holds several entries; their conditions need not be identical. Identical values can stand only once.

Assay [1] has as its system Plasmodium falciparum. Nature of the assay: In vitro inhibitory concentration against Plasmodium falciparum F32. It counts as functional, organism-based. In a few lines: (§1)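 P. falciparum F32-Tanzania (chloroquine-sensitive) cultured per Trager-Jensen in glucose-enriched RPMI 1640 with 10% human serum, 37 °C, candle jar. Human O+ red cells at 5% haematocrit, 1% parasitaemia. After 24 h, medium replaced with drug-containing medium (final DMSO ≤0.1%) and incubated a further 48 h. Parasitaemia counted on blood smears; IC50 read graphically from % inhibition vs concentration. Triplicate. Index = IC50 chloroquine/IC50 compound ×100.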

Assay [2] deals with Plasmodium falciparum. Nature of the assay: Antiplasmodial potency relative to chloroquine. It counts as functional. In a few lines: as §1
Assay [3] concerns Ferriprotoporphyrin IX. Nature of the assay: Antiplasmodial potency relative to chloroquine in ferriprotoporphyrin biomineralisation assay. It counts as functional. Conditions: Plasmodium falciparum; call rule not given here.
For assay [4], the system named is Ferriprotoporphyrin IX. Nature of the assay: In vitro inhibitory concentration against ferriprotoporphyrin in biomineralisation assay (FBIT). It counts as functional, Plasmodium falciparum. In a few lines: (§2)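 Heme biomineralization (FBIT): haemin chloride (0.5 mg/mL stock in DMSO), 0.5 M sodium acetate pH 4.4 and compound solution (10 mg/mL stock) were added in that order, final pH 5–5.2, and incubated at 37 °C for 18–24 h. After centrifugation, the pellet was washed with DMSO and the β-haematin dissolved in 0.1 M NaOH; absorbance read at 405 nm. % inhibition calculated against the solvent control.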

In assay [5] the test system is Ferriprotoporphyrin IX. Nature of the assay: Inhibitory concentration against ferriprotoporphyrin in biomineralisation assay (FBIT). It counts as functional, Plasmodium falciparum. In a few lines: as §2
Assay [6] has as its system Ferriprotoporphyrin IX. Nature of the assay: In vitro inhibitory concentration against ferriprotoporphyrin in biomineralisation assay (FBIT); Not active. It counts as functional, Plasmodium falciparum. In a few lines:
as §2

Assay [7] deals with Ferriprotoporphyrin IX. The assay can be described thus: Inhibitory concentration against ferriprotoporphyrin in biomineralisation assay (FBIT); Not active. It counts as functional, Plasmodium falciparum. In a few lines: as §2
Assay [8] concerns Ferriprotoporphyrin IX. Nature of the assay: Inhibitory concentration against ferriprotoporphyrin in biomineralisation (FBIT). It counts as functional, Plasmodium falciparum. The gist of the method: as §2

In the case of `COc1ccc(Cc2nn(C)c(=O)c3ccccc23)cc1OC`, in the assay with Plasmodium falciparum [1], the IC50 was 26 µg/mL and 84 µM. For the same compound, in the assay on Plasmodium falciparum [2], the Index is recorded as under 0.1%.

For `O=C(C(=O)c1ccccc1C(=O)N1CCCCC1)c1ccc(Cl)cc1`, in the assay with Plasmodium falciparum [1], the IC50 was 12 µg/mL and 33.8 µM. This compound also gave an Index with Plasmodium falciparum [2] of 0.12%.

On to `COc1ccc(Cc2nnc(O)c3ccccc23)cc1`, for which the Index was determined as 0.5% with Ferriprotoporphyrin IX [3] and 1.1% in the assay on Plasmodium falciparum [2]. The 50% inhibitory concentration (IC50) in the assay on Ferriprotoporphyrin IX [4] was 5750 µM; in the assay on Ferriprotoporphyrin IX [5], 1530 µg/mL (≈ 5750 µM); with Plasmodium falciparum [1], 1 µg/mL and 3.8 µM.

As for `CCN(CC)CCCC(C)Nc1ccnc2cc(Cl)ccc12` (stereo unspecified) [CHLOROQUINE], the IC50 turned out to be 28 µM in the assay on Ferriprotoporphyrin IX [4] and 8.5 µg/mL (≈ 26.6 µM) in the assay with Ferriprotoporphyrin IX [5].

With `COc1cc(Cc2nn(C)c(=O)c3ccccc23)cc(OC)c1OC`, the IC50 in the assay with Plasmodium falciparum [1] was 32 µg/mL and > 100 µM. Further, the Index with Plasmodium falciparum [2] is under 0.1%.

Take `OC1(Cc2ccc(Cl)cc2)c2ccccc2C2=NCCCN21` (stereo unspecified): the IC50 with Plasmodium falciparum [1] is 3.6 µg/mL and 11.5 µM. In the assay with Plasmodium falciparum [2], the Index is listed as 0.3%.

For `O=C(C(=O)c1ccccc1C(=O)N1CCCCC1)c1ccc2c(c1)OCO2`, the IC50 in the assay with Plasmodium falciparum [1] was 8.5 µg/mL and 20.7 µM. In the assay on Plasmodium falciparum [2], this compound displayed an Index of 0.2%.

Take `COc1cc(CC2(O)c3ccccc3C3=NCCN32)cc(OC)c1OC` (stereo unspecified): the Index in the assay on Ferriprotoporphyrin IX [3] came to 1.6%; in the assay with Plasmodium falciparum [2], 57%. Also, the half-inhibitory concentration (IC50) in the assay on Ferriprotoporphyrin IX [4] was 1740 µM; with Ferriprotoporphyrin IX [5] it was 590 µg/mL (≈ 1660 µM); with Plasmodium falciparum [1], 0.022 µg/mL and 70 nM.

Take `COc1ccc(CC2(O)c3ccccc3C3=NCCCN32)cc1OC` (stereo unspecified): the IC50 with Plasmodium falciparum [1] is 32 µg/mL and 104 µM. Also, in the assay on Plasmodium falciparum [2], the Index was under 0.1%.

As for `COc1cc(Cc2nnc(O)c3ccccc23)cc(OC)c1OC`, the IC50 with Plasmodium falciparum [1] is > 100 µg/mL and > 100 µM. This compound displayed an Index with Plasmodium falciparum [2] of under 0.01%.

As for `OC1(Cc2ccc3c(c2)OCO3)c2ccccc2C2=NCCCN21` (stereo unspecified), the IC50 with Plasmodium falciparum [1] is 38 µg/mL and 104 µM. The compound further yielded an Index in the assay on Plasmodium falciparum [2] of under 0.1%.

`O=c1[nH]nc(Cc2ccccc2)c2ccccc12`: the concentration for half-maximal inhibition (IC50) in the assay with Plasmodium falciparum [1] is > 100 µg/mL and > 100 µM. This compound also had an Index in the assay on Plasmodium falciparum [2] of under 0.1%.

As to `COc1ccc(C(=O)C(=O)c2ccccc2C(=O)N2CCCCC2)cc1`, the concentration for half-maximal inhibition (IC50) in the assay on Plasmodium falciparum [1] was 17 µg/mL and 48 µM. In the assay on Plasmodium falciparum [2], the Index was under 0.1%.

Turning to `COc1ccc(C(=O)C(=O)c2ccccc2C(=O)N2CCCCC2)cc1OC`, the IC50 in the assay with Plasmodium falciparum [1] was 32 µg/mL and 84 µM. The compound further had an Index in the assay on Plasmodium falciparum [2] of under 0.1%.

`COc1ccc(CCc2cc(O)cc(OC)c2C(=O)N2CCCCC2)cc1`: in the assay on Plasmodium falciparum [1], the IC50 is 6 µg/mL and 16.3 µM. Also, the Index in the assay on Plasmodium falciparum [2] came out at 0.25%.

For `Oc1nnc(Cc2ccc3c(c2)OCO3)c2ccccc12`, in the assay with Plasmodium falciparum [1], the IC50 was > 100 µg/mL and > 100 µM. The compound also came in with an Index in the assay on Plasmodium falciparum [2] of under 0.01%.

Take `OC1(Cc2ccc3c(c2)OCO3)c2ccccc2C2=NCCN21` (stereo unspecified): in the assay with Plasmodium falciparum [1], the 50% inhibitory concentration (IC50) is 0.067 µg/mL and 190 nM. This compound yielded an Index with Plasmodium falciparum [2] of 21%.

With `COc1cc(CC2(O)c3ccccc3C3=NCCCN32)cc(OC)c1OC` (stereo unspecified), the half-inhibitory concentration (IC50) in the assay on Plasmodium falciparum [1] is 5.2 µg/mL and 16.1 µM. In addition, the Index in the assay with Plasmodium falciparum [2] is given as 0.2%.

Consider `COc1ccc(Cc2nn(C)c(=O)c3ccccc23)cc1`, for which the IC50 entry with Ferriprotoporphyrin IX [6] is “Not Active”; in the assay with Plasmodium falciparum [1], 1 µg/mL and 3.6 µM; with Ferriprotoporphyrin IX [7], “Not Active”. In the assay with Plasmodium falciparum [2], the Index came to 1.1%.

Consider `OC1(Cc2ccccc2)c2ccccc2C2=NCCN21` (stereo unspecified), for which, in the assay on Plasmodium falciparum [1], the half-inhibitory concentration (IC50) was 2.5 µg/mL and 9.5 µM. This compound also came in with an Index with Plasmodium falciparum [2] of 0.4%.

`COc1ccc(CC(=O)c2ccccc2C(=O)N2CCCCC2)cc1OC`: in the assay with Plasmodium falciparum [1], the IC50 was 36 µg/mL and 98 µM. Besides, the Index in the assay with Plasmodium falciparum [2] was under 0.1%.

On to `COc1cc(CC(=O)c2ccccc2C(=O)N2CCCCC2)cc(OC)c1OC`, for which the concentration for half-maximal inhibition (IC50) in the assay on Plasmodium falciparum [1] is 100 µg/mL and > 100 µM. Moreover, the Index with Plasmodium falciparum [2] is recorded as under 0.1%.

On to `Cn1nc(Cc2ccc(Cl)cc2)c2ccccc2c1=O`, for which the concentration for half-maximal inhibition (IC50) with Plasmodium falciparum [1] was 15 µg/mL and 52.8 µM. Besides, the Index in the assay with Plasmodium falciparum [2] is on record as under 0.1%.

Consider `O=C(Cc1ccc(Cl)cc1)c1ccccc1C(=O)N1CCCCC1`, for which the IC50 with Plasmodium falciparum [1] was 12 µg/mL and 35 µM. In the assay on Plasmodium falciparum [2], this compound returned an Index of 0.11%.

Regarding `COc1ccc(CCc2cc(O)cc(OC)c2C(=O)O)cc1` [ISONOTHOLAENIC ACID], the concentration for half-maximal inhibition (IC50) in the assay with Plasmodium falciparum [1] was 16 µg/mL and 53 µM. Besides, in the assay with Plasmodium falciparum [2], the Index was under 0.1%.

Regarding `Cn1nc(Cc2ccc3c(c2)OCO3)c2ccccc2c1=O`, the IC50 in the assay on Plasmodium falciparum [1] was 3.8 µg/mL and 11 µM. In addition, the Index in the assay on Plasmodium falciparum [2] came out at 0.4%.

For `Oc1nnc(Cc2ccc(Cl)cc2)c2ccccc12`, the IC50 in the assay with Plasmodium falciparum [1] was 6 µg/mL and 22 µM. For the same compound, the Index with Plasmodium falciparum [2] stood at 0.18%.

With `COc1ccc(CC2(O)c3ccccc3C3=NCCN32)cc1` (stereo unspecified), the IC50 entry was “Not Active” in the assay with Ferriprotoporphyrin IX [6]; 0.017 µg/mL and 40 nM in the assay on Plasmodium falciparum [1]; “Not Active” with Ferriprotoporphyrin IX [7]. In the assay with Plasmodium falciparum [2], this compound gave an Index of 100%.

Take `COc1ccc(CC2(O)c3ccccc3C3=NCCCN32)cc1` (stereo unspecified): in the assay on Plasmodium falciparum [1], the IC50 was 2.3 µg/mL and 7.5 µM. Besides, the Index in the assay on Plasmodium falciparum [2] is listed as 0.5%.

As to `OC1(Cc2ccc(Cl)cc2)c2ccccc2C2=NCCN21` (stereo unspecified), the IC50 entry with Ferriprotoporphyrin IX [6] was “Not Active”; with Plasmodium falciparum [1], 0.036 µg/mL and 110 nM; with Ferriprotoporphyrin IX [7], “Not Active”. This compound also came in with an Index with Plasmodium falciparum [2] of 36%.

Take `OC1(Cc2ccccc2)c2ccccc2C2=NCCCN21` (stereo unspecified): the 50% inhibitory concentration (IC50) result in the assay with Ferriprotoporphyrin IX [6] is “Not Active”; in the assay on Plasmodium falciparum [1] it was 1 µg/mL and 3.6 µM; in the assay on Ferriprotoporphyrin IX [7], “Not Active”. For the same compound, the Index with Plasmodium falciparum [2] stood at 1.1%.

With `O=C(Cc1ccc2c(c1)OCO2)c1ccccc1C(=O)N1CCCCC1`, the concentration for half-maximal inhibition (IC50) with Plasmodium falciparum [1] was > 100 µg/mL and > 100 µM. In the assay with Plasmodium falciparum [2], the Index was under 0.1%.

Turning to `COc1ccc(CC(=O)c2ccccc2C(=O)N2CCCCC2)cc1`, the IC50 in the assay with Plasmodium falciparum [1] was > 100 µg/mL and > 100 µM. Moreover, the Index in the assay on Plasmodium falciparum [2] is reported as under 0.1%.

On to `COc1ccc(CC2(O)c3ccccc3C3=NCCN32)cc1OC` (stereo unspecified), for which the concentration for half-maximal inhibition (IC50) with Plasmodium falciparum [1] is 4.9 µg/mL and 9.3 µM. Further, in the assay with Plasmodium falciparum [2], the Index is reported as 0.4%.

Consider `Cn1nc(Cc2ccccc2)c2ccccc2c1=O`, for which the concentration for half-maximal inhibition (IC50) in the assay with Plasmodium falciparum [1] is 5 µg/mL and 20 µM. This compound also yielded an Index in the assay with Plasmodium falciparum [2] of 0.2%.

On to `C=C[C@H]1CN2CC[C@H]1C[C@H]2[C@H](O)c1ccnc2ccc(OC)cc12` [QUININE], for which the Index with Ferriprotoporphyrin IX [3] was found to be 11%. Also, the results for the concentration for half-maximal inhibition (IC50) in the assay with Ferriprotoporphyrin IX [8] and in the assay with Ferriprotoporphyrin IX [4] were 80 µg/mL (≈ 247 µM) and 250 µM, respectively.

In the case of `COc1ccc(Cc2nnc(O)c3ccccc23)cc1OC`, the IC50 in the assay with Plasmodium falciparum [1] was 95 µg/mL and > 100 µM. Further, in the assay with Plasmodium falciparum [2], the Index is listed as under 0.1%.

As for `COc1cc(C(=O)C(=O)c2ccccc2C(=O)N2CCCCC2)cc(OC)c1OC`, the IC50 with Plasmodium falciparum [1] was 30 µg/mL and 82 µM. Further, in the assay with Plasmodium falciparum [2], the Index is reported as under 0.1%.
